By IC50 is commonly meant the point on the concentration scale where inhibition reaches its midpoint.

Eleven compounds from ChEMBL document CHEMBL4196144, “Minor Nortriterpenoids from the Twigs and Leaves of Rhododendron latoucheae” (J Nat Prod, 2018) can be followed below.

The test system of series [1] is Human alphaherpesvirus 1. Nature of the series: Antiviral activity against HSV1 F VR 733 infected in African green monkey Vero cells assessed as inhibition of virus-induced cytopathic effect. The class given is functional, organism-based. The note with it: Human alphaherpesvirus 1, Strain F ATCC VR 733, Vero. A general note: Protection from cytopathic effect is a common read-out in antiviral testing.

Series [2] can be described thus: Cytotoxicity against African green monkey Vero cells measured after 48 hrs. In kind it is cell-based. Particulars: chlorocebus sabaeus, read-out: TC50. The essentials:
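TC50 is the concentration that inhibits Vero cell growth by 50%. It is used with the antiviral IC50 to give a selectivity index (TC50/IC50).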

For series [3], the system named is Influenza A virus. Nature of the series: Antiviral activity against Influenza A virus A/95-359 infected in MDCK cells assessed as inhibition of virus-induced cytopathic effect. The class given is functional, organism-based. The note with it: A/95-359, MDCK. A digest of the protocol:
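MDCK cells; IC50 given as the mean of three independent determinations.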

A short description of series [4]: Cytotoxicity against MDCK cells measured after 48 hrs. Particulars: dog, read-out: TC50. The class given is cell-based, Canis lupus familiaris. The essentials:
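TC50 is the concentration that inhibits MDCK cell growth by 50%, reported as the mean of three independent determinations. It is paired with the anti-influenza A IC50 to give a selectivity index (TC50/IC50).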

Series [5] in a line: Selectivity index, ratio of TC50 for African green monkey Vero cells to IC50 for HSV1 strain F VR 733 infected in African green monkey Vero cells. In kind it is toxicity. Particulars: read-out: Selectivity Index. A digest of the protocol: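 Calculated as TC50/IC50 in Vero cells. TC50 is the cytotoxic concentration that inhibits Vero cell growth by 50%. No SI was assigned where it could not be determined under the test conditions.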

Series [6] is described as follows: Selectivity index, ratio of TC50 for MDCK cells to IC50 for Influenza A virus A/95-359 infected in MDCK cells. The class given is toxicity, cell-based. Particulars: dog, read-out: Selectivity Index. The essentials:
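Ratio of TC50 to IC50, both in MDCK cells. TC50 is the concentration that inhibits MDCK cell growth by 50%. Values are means of three independent determinations. No SI was assigned where it could not be determined under the test conditions.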

With `Cc1ccc2c(c1C)C1=CC[C@@H]3[C@@]4(C)[C@H](O)C[C@@H](O)[C@](C)(CO)[C@@H]4CC[C@@]3(C)[C@]1(C)CC2`, the IC50 in series [1] and in series [3] was greater than 3.7 µM throughout. Moreover, the CC50 at 48 h amounted to 11.1 µM in series [2] and 16 µM in series [4].
Consider `Cc1ccc2c(c1C)C1=CC[C@@H]3[C@@]4(C)C[C@@H](O)[C@H](O)[C@@](C)(CO)[C@@H]4CC[C@@]3(C)[C@]1(C)CC2`, for which the results for the IC50 in series [1] and in series [3] were 0.41 µM and 1.23 µM, respectively. In addition, the values for the CC50 at 48 h in series [2] and in series [4] were 1.78 µM and 3.7 µM, respectively. Moreover, the results for the selectivity ratio in series [5] and in series [6] were 4.3 and 3, respectively.
In the case of `CC1=C2C3=CC[C@@H]4[C@@]5(C)CC[C@@H](O)[C@@](C)(CO)[C@@H]5CC[C@@]4(C)[C@]3(C)CC[C@@]23CC[C@]1(C)OO3`, the IC50 in series [1] and in series [3] was greater than 11.1 µM each time. Moreover, the CC50 at 48 h stood at 57.7 µM in series [2] and 19.2 µM in series [4].
Consider `Cc1ccc2c(c1C)C1=CC[C@@H]3[C@@]4(C)CC[C@@H](O)[C@](C)(CO)[C@@H]4CC[C@@]3(C)[C@]1(C)CC2`, for which the IC50 in series [1] is greater than 1.23 µM; in series [3], greater than 11.1 µM. The values for the CC50 at 48 h in series [2] and in series [4] were 5.34 µM and 19.2 µM, respectively.
As for `Cc1ccc2c(c1C)C1=CC[C@@H]3[C@@]4(C)C[C@@H](O)[C@@H](O)[C@](C)(CO)[C@@H]4CC[C@@]3(C)[C@]1(C)CC2`, the IC50 was greater than 1.23 µM in series [1] and greater than 3.7 µM in series [3]. In addition, the results for the CC50 at 48 h in series [2] and in series [4] were 3.7 µM and 7.7 µM, respectively.
The corresponding values for `CC1=C2C3=CC[C@@H]4[C@@]5(C)CC[C@@H](O)[C@](C)(CO)[C@@H]5CC[C@@]4(C)[C@]3(C)CC[C@]23CC[C@@]1(C)OO3` are greater than 11.1 µM, greater than 11.1 µM, 33.3 µM and 19.2 µM.
With `Cc1ccc2c(c1C)C1=CC[C@@H]3[C@@]4(C)[C@H](O)[C@@H](O)[C@@H](O)[C@@](C)(CO)[C@@H]4CC[C@@]3(C)[C@]1(C)CC2`, the IC50 in series [1] was greater than 0.41 µM; in series [3] it was greater than 1.23 µM. The results for the CC50 at 48 h in series [2] and in series [4] were 1.78 µM and 2.57 µM, respectively.
The corresponding values for `CC(=O)CCC1=C(C(C)=O)C2=CC[C@@H]3[C@@]4(C)C[C@@H](O)[C@@H](O)[C@](C)(CO)[C@@H]4CC[C@@]3(C)[C@]2(C)CC1` are greater than 33.3 µM, greater than 33.3 µM, 69.3 µM and greater than 100 µM.
As for `CCOC(=O)C1=C[C@@H](OC(CC)CC)[C@H](NC(C)=O)[C@@H](N)C1` [OSELTAMIVIR], the IC50 in series [3] came to 1.63 µM.
With `Nc1nc2c(ncn2COCCO)c(=O)[nH]1` [ACYCLOVIR], the IC50 in series [1] worked out at 0.41 µM. Besides, in series [2], the CC50 at 48 h is greater than 100 µM. Further, the selectivity ratio in series [5] was greater than 244.
As for `CC1=C2C3=CC[C@@H]4[C@@]5(C)C[C@@H](O)[C@@H](O)[C@@](C)(CO)[C@@H]5CC[C@@]4(C)[C@]3(C)CC[C@@]23CC[C@]1(C)OO3`, the IC50 is 6.41 µM in series [1] and greater than 33.3 µM in series [3]. Also, the CC50 at 48 h in series [2] stood at 23.1 µM; in series [4], 57.7 µM. For the same compound, the selectivity ratio in series [5] was 3.6.
